Results on three compounds are retold here after article PMC7888308 (ACS Pharmacology & Translational Science, 2021).

Structures are written as SMILES. Where a chain is given by its changes, count along the chain named. In brackets after ≈: the same amount, converted by molar mass.

The target in data set [1] is T1, UGT1A1 P152T (Homo sapiens, UniProt P22309, P152T).
T1 sequence (P22309 26-533 P152T): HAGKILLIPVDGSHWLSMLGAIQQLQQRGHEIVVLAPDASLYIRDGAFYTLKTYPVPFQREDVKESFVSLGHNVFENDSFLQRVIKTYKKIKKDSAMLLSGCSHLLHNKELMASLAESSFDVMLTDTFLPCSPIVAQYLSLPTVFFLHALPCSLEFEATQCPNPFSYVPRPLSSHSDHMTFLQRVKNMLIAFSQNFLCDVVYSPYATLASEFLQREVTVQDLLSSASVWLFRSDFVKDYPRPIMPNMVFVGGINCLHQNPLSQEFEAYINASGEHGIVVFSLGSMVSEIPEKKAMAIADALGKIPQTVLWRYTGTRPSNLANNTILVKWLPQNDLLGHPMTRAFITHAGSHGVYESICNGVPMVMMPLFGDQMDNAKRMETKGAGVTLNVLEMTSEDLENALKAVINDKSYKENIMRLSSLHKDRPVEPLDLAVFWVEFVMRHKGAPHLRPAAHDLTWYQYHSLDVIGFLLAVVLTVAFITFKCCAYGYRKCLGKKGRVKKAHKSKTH
The experiment in a line: glucuronidation by UGT1A1 P152T expressed in COS-7 cells. The class given is in vitro ADME. The following applies: 20 μM drug, 24 h, compared to wild-type UGT1A1.

The target in data set [2] is T2, wild-type UGT1A1 (Homo sapiens, UniProt P22309).
T2 sequence (P22309 26-533): T1 sequence (P22309 26-533 P152T) with T127P
The data set can be described thus: glucuronidation by wild-type UGT1A1 expressed in COS-7 cells. The following applies: 20 μM drug, 24 h. The class given is in vitro ADME.

For data set [3], the system named is HIV integrase. The following applies: in vitro assays; cited from earlier work.
The conditions of data set [4]: pH 6.8 phosphate buffer at 20 °C; cited from earlier work.
Data set [5] deals with T3, UGT1A9 wild-type (Homo sapiens, UniProt O60656).
T3 sequence (O60656 26-530): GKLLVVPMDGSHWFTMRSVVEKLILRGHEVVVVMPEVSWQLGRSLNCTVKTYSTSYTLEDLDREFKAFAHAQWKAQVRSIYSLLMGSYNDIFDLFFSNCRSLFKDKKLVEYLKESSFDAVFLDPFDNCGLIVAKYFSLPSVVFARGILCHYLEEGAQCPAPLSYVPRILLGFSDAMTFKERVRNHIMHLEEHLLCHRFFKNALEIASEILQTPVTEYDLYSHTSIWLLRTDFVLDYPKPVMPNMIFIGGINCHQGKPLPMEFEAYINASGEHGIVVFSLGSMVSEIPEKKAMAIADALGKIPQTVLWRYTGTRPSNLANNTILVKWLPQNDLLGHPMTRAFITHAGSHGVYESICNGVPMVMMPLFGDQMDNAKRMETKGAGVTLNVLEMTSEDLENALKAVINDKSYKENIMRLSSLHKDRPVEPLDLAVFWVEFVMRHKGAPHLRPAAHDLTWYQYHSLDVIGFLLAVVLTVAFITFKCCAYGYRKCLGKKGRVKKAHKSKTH
The data set can be described thus: CAB glucuronidation by UGT1A9 wild-type expressed in COS-7 cells. It is filed as in vitro ADME.

The subject of data set [6] is human kidney microsomes. The data set can be described thus: human kidney microsome metabolism experiment. It is filed as in vitro ADME. The following applies: CAB 10 μM, microsomes 0.5 mg/mL, UGT cofactor, 60 min, 37 °C.
Data set [7] has as its system human liver microsomes. The data set can be described thus: human liver microsome metabolism experiment. The class given is in vitro ADME. The settings on record: CAB 10 μM, microsomes 0.5 mg/mL, UDPGA, 60 min, 37 °C. Summed up:
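Pooled liver microsomes (50 mixed-sex donors, 0.5 mg/mL) were preincubated 5 min at 37 °C with test compound (10 μM) in 100 mM potassium phosphate, pH 7.4. A UGT reaction mixture containing 25 mM UDPGA plus alamethicin was added, and reactions ran 60 min at 37 °C. Acetonitrile quench, centrifugation, drying and methanol reconstitution followed. Glucuronide was detected by LC–MS/MS using the m/z 582 → 406 transition.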
A general note: Microsomes from liver hold many membrane-bound enzymes, among them those of drug oxidation.

Data set [8] concerns the target T4, UGT1A9 H217Y (Homo sapiens, UniProt O60656, H217Y).
T4 sequence (O60656 26-530 H217Y): T3 sequence (O60656 26-530) with H192Y
The experiment in a line: CAB glucuronidation by UGT1A9 H217Y expressed in COS-7 cells. The class given is in vitro ADME.

For data set [9] the following is noted: HPTN 077 participants, South Africa, Brazil, Malawi, United States; cited from earlier work.
In data set [10] the test system is UGT1A9. The following applies: reaction phenotyping; cited from earlier work.
For data set [11], the target named is T5, UGT1A9 R464G (Homo sapiens, UniProt O60656, R464G).
T5 sequence (O60656 26-530 R464G): T3 sequence (O60656 26-530) with R439G
The experiment in a line: CAB glucuronidation by UGT1A9 R464G expressed in COS-7 cells. The class given is in vitro ADME.

Data set [12] concerns UGT1A1. The settings on record: reaction phenotyping; cited from earlier work.

Take `CCc1c2c(nc3ccc(O)cc13)-c1cc3c(c(=O)n1C2)COC(=O)[C@]3(O)CC` [SN-38, 7-ethyl-10-hydroxycamptothecin]: in data set [1], the “glucuronidated metabolite in cells expressing UGT1A1 P152T” value (shortened to “glucuronidated metabolite”) is recorded as “marked reduction”.
For `C[C@@H]1CCO[C@H]2Cn3cc(C(=O)NCc4ccc(F)cc4F)c(=O)c(O)c3C(=O)N12` [DTG, dolutegravir], in data set [1], the “glucuronidated metabolite” value was “undetectable”. Besides, in data set [2], the “glucuronidation in cells transfected with wild-type UGT1A1” value is listed as “readily glucuronidated”.
In the case of `C[C@H]1CO[C@@H]2Cn3cc(C(=O)NCc4ccc(F)cc4F)c(=O)c(O)c3C(=O)N12` [CAB, Cabotegravir], the “efficacy of inhibition of integrase-catalyzed viral DNA strand transfer” value in data set [3] is given as “low or subnanomolar”. For the same compound, the aqueous solubility in data set [4] is 15 µg/mL (≈ 37 µM). In addition, the “formation of CAB-glucuronide by UGT1A9 wild-type” value in data set [5] (24 h incubation with CAB) is “not observed”. Further, the “CAB-glucuronide production by UGT1A9 wild-type” value in data set [5] (48 h treatment with CAB) is recorded as “able to detect”. Besides, the “metabolite formation in human kidney microsomes” value in [6] is reported as “observed the formation of CAB-glucuronide”. Besides, in [7], the “additional metabolites in human liver microsomes” value is recorded as “no additional metabolites of CAB were detected” and the “metabolite formed in human liver microsomes” value is listed as “identified as CAB-glucuronide”. For the same compound, the “formation of CAB-glucuronide by UGT1A9 H217Y” value in data set [8] (24 h incubation with CAB) is reported as “not observed”. Moreover, the “CAB-glucuronide production by UGT1A9 H217Y” value in data set [8] (48 h treatment with CAB) is reported as “able to detect”. Moreover, the “glucuronidated metabolite” value in [1] is “undetectable”. The tolerability result in data set [9] is reported as “well tolerated”. Also, the “fractional contribution of UGT1A9 to CAB metabolism” value in [10] is 0.33. For the same compound, the “glucuronidation in cells transfected with wild-type UGT1A1” value in data set [2] is “readily glucuronidated”. The “formation of CAB-glucuronide by UGT1A9 R464G” value in [11] (24 h incubation with CAB) is reported as “not observed”. Also, the “CAB-glucuronide production by UGT1A9 R464G” value in data set [11] (48 h treatment with CAB) is recorded as “not detectable above the background”. Besides, the “fractional contribution of UGT1A1 to CAB metabolism” value in data set [12] was 0.67.

As a reminder, the aqueous solubility is the dissolved amount per volume that the medium holds.
